The results in this text go back to ChEMBL document CHEMBL3112486, “Novel class of benzoic acid ester derivatives as potent PDE4 inhibitors for inhaled administration in the treatment of respiratory diseases” (J Med Chem, 2014).

The first assay concerns the target T1, Phosphodiesterase 4 (Homo sapiens, UniProt P27815+Q08499+Q07343+Q08493). Nature of the assay: Inhibition of PDE4 isolated from human U937 cells assessed as […] by LANCE assay. Type of assay: cell-free. Conditions: u-937.
By IC50 is commonly meant the concentration that gives 50% inhibition. For `COc1ccc(NS(C)(=O)=O)cc1C(=O)O[C@@H](Cc1c(Cl)c[n+]([O-])cc1Cl)c1ccc(OC(F)F)c(OCC2CC2)c1`, the IC50 was 40 pM. As for `COc1ccc(C(=O)O[C@@H](Cc2c(Cl)c[n+]([O-])cc2Cl)c2ccc(OC(F)F)c(OCC3CC3)c2)c(NS(C)(=O)=O)c1`, the IC50 was 730 pM. Turning to `O=C(O[C@@H](Cc1c(Cl)c[n+]([O-])cc1Cl)c1ccc(OC(F)F)c(OCC2CC2)c1)c1ccc(OC(F)F)c(OCC2CC2)c1`, the IC50 stood at 220 pM. The same measure, in the same setting: for `O=C(O[C@H](Cc1c(Cl)cncc1Cl)c1ccc(OC(F)F)c(OCC2CC2)c1)c1ccc(OC(F)F)c(OCC2CC2)c1` the value was 44000 pM; for `O=C(CCCc1ccccc1)OC(Cc1c(Cl)cncc1Cl)c1ccc(OC(F)F)c(OCC2CC2)c1` (racemic), 1340 pM. Take `CS(=O)(=O)Nc1ccc(C(=O)O[C@@H](Cc2c(Cl)c[n+]([O-])cc2Cl)c2ccc(OC(F)F)c(OCC3CC3)c2)cc1OCc1ccccc1`: the 50% inhibitory concentration (IC50) is 560 pM. The same measure, in the same setting: for `O=C(O[C@@H](Cc1c(Cl)c[n+]([O-])cc1Cl)c1ccc(OC(F)F)c(OCC2CC2)c1)c1ccc(O)c(OCC2CC2)c1` the value was 40 pM; for `[O-][n+]1cc(Cl)c(C[C@H](O)c2ccc(OC(F)F)c(OCC3CC3)c2)c(Cl)c1`, 9440 pM. Regarding `CCCC(=O)OC(Cc1c(Cl)cncc1Cl)c1ccc(OC(F)F)c(OCC2CC2)c1` (racemic), the 50% inhibitory concentration (IC50) stood at 1740 pM. Regarding `COc1ccc(C(=O)O[C@@H](Cc2c(Cl)c[n+]([O-])cc2Cl)c2ccc(OC(F)F)c(OCC3CC3)c2)cc1OCC1CC1`, the IC50 was 50 pM. As to `CN(C)c1ccc(C(=O)O[C@@H](Cc2c(Cl)c[n+]([O-])cc2Cl)c2ccc(OC(F)F)c(OCC3CC3)c2)cc1OCC1CC1`, the half-maximal inhibitory concentration (IC50) is 310 pM. Consider `Cc1ccc(C(=O)O[C@@H](Cc2c(Cl)c[n+]([O-])cc2Cl)c2ccc(OC(F)F)c(OCC3CC3)c2)cc1NS(C)(=O)=O`, for which the IC50 amounted to 30 pM.

In the case of `COc1cc(NS(C)(=O)=O)cc(C(=O)O[C@@H](Cc2c(Cl)c[n+]([O-])cc2Cl)c2ccc(OC(F)F)c(OCC3CC3)c2)c1`, the half-inhibitory concentration (IC50) was 170 pM. `CS(=O)(=O)Nc1ccc(C(=O)O[C@@H](Cc2c(Cl)c[n+]([O-])cc2Cl)c2ccc(OC(F)F)c(OCC3CC3)c2)cc1`: the IC50 amounted to 50 pM. Take `CNS(=O)(=O)c1cc(C(=O)O[C@@H](Cc2c(Cl)c[n+]([O-])cc2Cl)c2ccc(OC(F)F)c(OCC3CC3)c2)ccc1OC`: the IC50 was 30 pM. As for `N#Cc1ccc(C(=O)O[C@@H](Cc2c(Cl)c[n+]([O-])cc2Cl)c2ccc(OC(F)F)c(OCC3CC3)c2)cc1`, the IC50 was found to be 410 pM. Regarding `COc1ccc(C(=O)O[C@@H](Cc2c(Cl)c[n+]([O-])cc2Cl)c2ccc(OC(F)F)c(OCC3CC3)c2)cc1S(=O)(=O)N(C)C`, the IC50 was 30 pM. Still for that read-out and setting: then `CC(=O)Nc1ccc(C(=O)O[C@@H](Cc2c(Cl)c[n+]([O-])cc2Cl)c2ccc(OC(F)F)c(OCC3CC3)c2)cc1OCC1CC1`, with 240 pM. On the same count and under the same terms, for `O=C(O[C@@H](Cc1c(Cl)c[n+]([O-])cc1Cl)c1ccc(OC(F)F)c(OCC2CC2)c1)c1ccc(NS(=O)(=O)C2CC2)c(OCC2CC2)c1` the value was 150 pM; for `O=C(O[C@@H](Cc1c(Cl)c[n+]([O-])cc1Cl)c1ccc(OC(F)F)c(OCC2CC2)c1)c1ccccc1`, 72 pM.

Consider `O=C(O[C@@H](Cc1c(Cl)c[n+]([O-])cc1Cl)c1ccc(OC(F)F)c(OCC2CC2)c1)c1ccc(CO)c(OCC2CC2)c1`, for which the concentration for half-maximal inhibition (IC50) is 80 pM.

As for `O=C(O[C@@H](Cc1c(Cl)cncc1Cl)c1ccc(OC(F)F)c(OCC2CC2)c1)c1ccc(OC(F)F)c(OCC2CC2)c1`, the IC50 is 1900 pM. For `O=C(Cc1ccccc1)OC(Cc1c(Cl)cncc1Cl)c1ccc(OC(F)F)c(OCC2CC2)c1` (racemic), the IC50 worked out at 1060 pM. For `CC(=O)OC(Cc1c(Cl)cncc1Cl)c1ccc(OC(F)F)c(OCC2CC2)c1` (racemic), the half-maximal inhibitory concentration (IC50) was 4090 pM.

The target in another assay is T1, Phosphodiesterase 4. Nature of the assay: Inhibition of PDE4 activity in human PBMC assessed as inhibition of LPS-induced TNFalpha release after 18 hrs by ELISA.
Details: not given
In a few lines: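 Human PBMCs plated at 10^5 cells/well in RPMI 1640 without phenol red plus 10% FBS, at 37 °C, 5% CO2. Compound added at 10^-15 to 10^-6 M (final DMSO 0.2%), with E. coli LPS at 3 ng/mL final, for 18 h. TNFα in supernatant measured by paired-antibody ELISA. IC50 from four-parameter logistic nonlinear regression, reported with 95% confidence intervals.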
A general note: ELISA stands for enzyme-linked immunosorbent assay.
Take `COc1ccc(NS(C)(=O)=O)cc1C(=O)O[C@@H](Cc1c(Cl)c[n+]([O-])cc1Cl)c1ccc(OC(F)F)c(OCC2CC2)c1`: the IC50 is 890 pM. For `COc1ccc(C(=O)O[C@@H](Cc2c(Cl)c[n+]([O-])cc2Cl)c2ccc(OC(F)F)c(OCC3CC3)c2)c(NS(C)(=O)=O)c1`, the concentration for half-maximal inhibition (IC50) is above 60000 pM. Consider `O=C(O[C@@H](Cc1c(Cl)c[n+]([O-])cc1Cl)c1ccc(OC(F)F)c(OCC2CC2)c1)c1ccc(OC(F)F)c(OCC2CC2)c1`, for which the IC50 was 1100 pM. As to `CS(=O)(=O)Nc1ccc(C(=O)O[C@@H](Cc2c(Cl)c[n+]([O-])cc2Cl)c2ccc(OC(F)F)c(OCC3CC3)c2)cc1OCc1ccccc1`, the 50% inhibitory concentration (IC50) was found to be 990 pM. Turning to `O=C(O[C@@H](Cc1c(Cl)c[n+]([O-])cc1Cl)c1ccc(OC(F)F)c(OCC2CC2)c1)c1ccc(O)c(OCC2CC2)c1`, the IC50 came out at 850 pM. `[O-][n+]1cc(Cl)c(C[C@H](O)c2ccc(OC(F)F)c(OCC3CC3)c2)c(Cl)c1`: the concentration for half-maximal inhibition (IC50) is 479000 pM. For `COc1ccc(C(=O)O[C@@H](Cc2c(Cl)c[n+]([O-])cc2Cl)c2ccc(OC(F)F)c(OCC3CC3)c2)cc1OCC1CC1`, the IC50 was 40 pM. As for `CN(C)c1ccc(C(=O)O[C@@H](Cc2c(Cl)c[n+]([O-])cc2Cl)c2ccc(OC(F)F)c(OCC3CC3)c2)cc1OCC1CC1`, the half-maximal inhibitory concentration (IC50) is 630 pM. `Cc1ccc(C(=O)O[C@@H](Cc2c(Cl)c[n+]([O-])cc2Cl)c2ccc(OC(F)F)c(OCC3CC3)c2)cc1NS(C)(=O)=O`: the IC50 is 960 pM. On to `COc1cc(NS(C)(=O)=O)cc(C(=O)O[C@@H](Cc2c(Cl)c[n+]([O-])cc2Cl)c2ccc(OC(F)F)c(OCC3CC3)c2)c1`, for which the half-inhibitory concentration (IC50) was 130 pM.

Turning to `CS(=O)(=O)Nc1ccc(C(=O)O[C@@H](Cc2c(Cl)c[n+]([O-])cc2Cl)c2ccc(OC(F)F)c(OCC3CC3)c2)cc1`, the IC50 came out at 130 pM. In the case of `CNS(=O)(=O)c1cc(C(=O)O[C@@H](Cc2c(Cl)c[n+]([O-])cc2Cl)c2ccc(OC(F)F)c(OCC3CC3)c2)ccc1OC`, the IC50 amounted to 250 pM. Consider `N#Cc1ccc(C(=O)O[C@@H](Cc2c(Cl)c[n+]([O-])cc2Cl)c2ccc(OC(F)F)c(OCC3CC3)c2)cc1`, for which the half-inhibitory concentration (IC50) was 2100 pM. With `COc1ccc(C(=O)O[C@@H](Cc2c(Cl)c[n+]([O-])cc2Cl)c2ccc(OC(F)F)c(OCC3CC3)c2)cc1S(=O)(=O)N(C)C`, the IC50 was 1850 pM.

Take `CC(=O)Nc1ccc(C(=O)O[C@@H](Cc2c(Cl)c[n+]([O-])cc2Cl)c2ccc(OC(F)F)c(OCC3CC3)c2)cc1OCC1CC1`: the half-inhibitory concentration (IC50) was determined as 210 pM. `O=C(O[C@@H](Cc1c(Cl)c[n+]([O-])cc1Cl)c1ccc(OC(F)F)c(OCC2CC2)c1)c1ccc(NS(=O)(=O)C2CC2)c(OCC2CC2)c1`: the half-maximal inhibitory concentration (IC50) stood at 340 pM. `O=C(O[C@@H](Cc1c(Cl)c[n+]([O-])cc1Cl)c1ccc(OC(F)F)c(OCC2CC2)c1)c1ccccc1`: the half-maximal inhibitory concentration (IC50) stood at 1710 pM. Turning to `O=C(O[C@@H](Cc1c(Cl)c[n+]([O-])cc1Cl)c1ccc(OC(F)F)c(OCC2CC2)c1)c1ccc(CO)c(OCC2CC2)c1`, the concentration for half-maximal inhibition (IC50) stood at 690 pM.
